High-throughput results: PubChem BioAssay, The Scripps Research Institute Molecular Screening Center
In the library only some 1.4% were active in any assay of this set; here they are far more common.
ASAP1 inh: inhibitors of human ASAP1 ArfGAP activity, primary screen, biochemical, fluorescence polarization | ASAP1-stimulated ARF1 GTP hydrolysis, GDP FP detection | actives 0.19% (n = 360,000) | inhibition, % at 16.5 µM | AID 624377, 2012; in the data active = inhibition above about 25%;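 also: 0% = vehicle with enzyme and substrate and 100% = no enzyme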
Target sequence (Q9ULH1 325-724 limits assumed): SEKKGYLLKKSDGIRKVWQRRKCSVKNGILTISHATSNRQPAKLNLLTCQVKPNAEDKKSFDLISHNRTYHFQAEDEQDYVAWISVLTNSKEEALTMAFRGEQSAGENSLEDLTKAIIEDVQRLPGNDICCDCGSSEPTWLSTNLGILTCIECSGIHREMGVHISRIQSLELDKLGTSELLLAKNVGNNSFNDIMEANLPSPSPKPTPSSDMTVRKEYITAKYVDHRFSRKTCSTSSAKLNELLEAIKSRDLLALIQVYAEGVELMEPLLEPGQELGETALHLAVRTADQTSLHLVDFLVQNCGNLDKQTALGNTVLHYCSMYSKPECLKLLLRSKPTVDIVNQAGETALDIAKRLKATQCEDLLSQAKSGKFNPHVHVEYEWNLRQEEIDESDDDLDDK
bovine MsrA act: bovine MsrA enzyme activators, primary screen, biochemical, absorbance, HTS | Methionine sulfoxide reductase A (Bos taurus) | purified bovine MsrA, absorbance read-out | activation, % at 10.6 µM | actives 0.3% (n = 360,000) | AID 602163, 2012; in the data active = activation above about 7.5%;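 also: 0% = vehicle and 100% = reference activator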
MsrA inhibitor: bovine MsrA enzyme inhibitors, primary screen, biochemical, absorbance, HTS; purified bovine MsrA, absorbance read-out; Methionine sulfoxide reductase A (Bos taurus); inhibition, % at 15.5 µM; actives 0.75% (n = 360,000); AID 651718, 2012;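 also: 0% = vehicle wells with enzyme and 100% = reference inhibitor wells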
ARFGAP1 inhibitor: inhibitors of rat ARFGAP1 GAP activity, primary screen, biochemical, fluorescence polarization, GDP tracer; AID 651572, 2012; ADP-ribosylation factor GTPase-activating protein 1 (Rattus norvegicus), Q62848; actives 0.26% (n = 360,000); Arfgap1-stimulated ARF1 GTP hydrolysis, GDP FP detection; inhibition, % at 16.5 µM;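 active = inhibition above a per-plate limit, mean inhibition of low control wells plus 3 SD, cut at about 25% in these data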;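 also: 0% = DMSO wells with enzyme and 100% = wells lacking Arfgap1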
Target sequence (Q62848 1-136 limits assumed): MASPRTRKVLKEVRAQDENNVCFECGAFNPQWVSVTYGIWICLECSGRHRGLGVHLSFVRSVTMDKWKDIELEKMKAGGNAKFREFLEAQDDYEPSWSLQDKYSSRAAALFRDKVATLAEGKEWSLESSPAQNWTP
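Assay system: Rat Arfgap1 GAP domain (His6, aa 1-136), purified enzyme | Buffer or medium: HEPES 25 mM pH 7.5, NaCl 150 mM, MgCl2, DTT | Schedule: GTP hydrolysis reaction 2 h at 25 °C | Signal: FP of antibody-bound GDP Alexa 633 tracer, ex 620/em 688 nm | Measure: Percent inhibition of Arfgap1-stimulated GTP hydrolysis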
MsrA activ conf: bovine MsrA activators, retest, confirmation, biochemical, absorbance, HTS; purified bovine MsrA, absorbance read-out; shares compounds with bovine MsrA act; actives 12% (n = 1,000); activation, % at 10.6 µM; in the data active = activation above about 4%;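 also: enzyme coupled to thioredoxin and thioredoxin reductase with NADPH; 0% = vehicle wells and 100% = reference activator wells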
ASAP1 GAP conf: ASAP1 GAP activity inhibitors, confirmation, biochemical, fluorescence polarization, human, triplicate; shares compounds with ASAP1 inh; ASAP1-stimulated Arf1 GTPase, GDP fluorescence polarization; inhibition, % at 16.5 µM; actives 37% (n = 620); AID 624431, 2012;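 active = mean inhibition over triplicates exceeds the hit threshold derived for the earlier primary screening run, cut at about 25% in these data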
MsrA conf: bovine MsrA inhibitors, retest, confirmation, biochemical, absorbance, HTS. shares compounds with MsrA inhibitor. purified bovine MsrA, absorbance read-out. inhibition, % at 15.5 µM. actives 41% (n = 2,300). AID 651822, 2012;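 also: coupled to thioredoxin reductase with NADPH and selenocystamine and DMSO as substrate; 0% = vehicle only and 100% = full effect of reference inhibitor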
* = called active by the depositor. Rule as the data show it, unless noted: active = inhibition above about 4.5%; inactive = the rest.

Results for CC(C)Cn1nc(C(=O)NCc2ccccc2CN2CCCC2)c2ccccc2c1=O ?
ASAP1 inh: 5.3; bovine MsrA act: -6.4; MsrA inhibitor: -0.5; ARFGAP1 inhibitor: 14.8

What do the screens show for `O=C(NCCN1CCOCC1)/C(=C/c1ccc(Cl)cc1)NC(=O)c1ccccc1`?
ASAP1 inh: 5.2; bovine MsrA act: -1.1; MsrA inhibitor: -0.4; ARFGAP1 inhibitor: 10.1

How did CCCc1nnc(SCC(=O)Nc2ccc(NC(C)=O)cc2)n1-n1cccc1 do in these assays?
ASAP1 inh: -2.1; bovine MsrA act: -1.9; MsrA inhibitor: 0.6; ARFGAP1 inhibitor: -0.2

What do the screens show for `O=C(CSc1nncn1-c1ccccc1F)NC1CC1`?
ASAP1 inh: -4.3; bovine MsrA act: -1.0; MsrA inhibitor: 1.1; ARFGAP1 inhibitor: -8.8

How did CC(C)(C)c1nc(N2CCN(C(=O)c3ccco3)CC2)c2nnn(Cc3ccccc3)c2n1 do in these assays?
ASAP1 inh: 49.2*; bovine MsrA act: -0.5; MsrA inhibitor: 1.4; ARFGAP1 inhibitor: 14.3; ASAP1 GAP conf: 2.6

What do the screens show for `CSc1cccc(N2C(=O)C3CCCN3C2=S)c1` (configuration not stated)?
ASAP1 inh: 2.1; bovine MsrA act: 8.1*; MsrA inhibitor: -1.2; ARFGAP1 inhibitor: -1.8; MsrA activ conf: 0.9

What do the screens show for `CNc1ccc(/C=C(\CCC(=O)O)c2nc3ccccc3s2)cc1[N+](=O)[O-]`?
ASAP1 inh: 29.6*; bovine MsrA act: -6.2; MsrA inhibitor: 4.8*; ARFGAP1 inhibitor: 2.5; ASAP1 GAP conf: 52.4*; MsrA conf: 5.4*

Results for c1ccn(-c2ccc(N3CCOCC3)cc2)c1 ?
ASAP1 inh: 6.7; bovine MsrA act: 10.3*; MsrA inhibitor: -0.6; ARFGAP1 inhibitor: -5.4; MsrA activ conf: -1.0

How did COc1ccc(NC2CCCN(C(=O)CCCn3cncn3)C2)cc1OC (configuration not stated) do in these assays?
ASAP1 inh: -4.8; bovine MsrA act: -2.0; MsrA inhibitor: -0.3; ARFGAP1 inhibitor: 16.0

Results for Cc1ccc2[nH]c(O)c(N=NC(=O)c3ccc(NS(=O)(=O)c4cccs4)cc3)c2c1 ?
ASAP1 inh: 28.9*; bovine MsrA act: -1.7; MsrA inhibitor: 0.1; ARFGAP1 inhibitor: -2.0; ASAP1 GAP conf: 8.7

What do the screens show for `COc1ccc(Nc2ncnc3sc(-c4ccccc4)cc23)cc1OC`?
ASAP1 inh: 26.3*; bovine MsrA act: -2.4; MsrA inhibitor: 2.9; ARFGAP1 inhibitor: 3.2; ASAP1 GAP conf: 28.1*

What do the screens show for `COc1ccc(C(=O)NC(C)c2ccc(-n3ccnc3)cc2)cc1[N+](=O)[O-]` (configuration not stated)?
ASAP1 inh: 25.4*; bovine MsrA act: -2.7; MsrA inhibitor: -0.7; ARFGAP1 inhibitor: -3.9; ASAP1 GAP conf: 11.6

Results for CC1OC2CC(=O)OC2C2=C1C(=O)c1c(O)cccc1C2=O (configuration not stated) ?
ASAP1 inh: 36.8*; bovine MsrA act: 17.1*; MsrA inhibitor: 8.5*; ARFGAP1 inhibitor: 0.4; MsrA activ conf: 11.5*; ASAP1 GAP conf: 13.5; MsrA conf: 6.8*

What do the screens show for `O=C(OCc1nnc(-c2ccccc2)o1)c1ccc([N+](=O)[O-])s1`?
ASAP1 inh: -4.5; bovine MsrA act: 18.0*; MsrA inhibitor: 9.3*; ARFGAP1 inhibitor: 5.2; MsrA activ conf: 24.1*; MsrA conf: 7.2*

How did COc1ccc(N/N=C(\C#N)C(=N)SCc2ccccc2)cc1 do in these assays?
ASAP1 inh: 26.5*; bovine MsrA act: -2.4; MsrA inhibitor: 3.3; ARFGAP1 inhibitor: 4.7; ASAP1 GAP conf: 1.0

How did O=C(N/N=C/c1cccc([N+](=O)[O-])c1)c1ccc2nc[nH]c2c1 do in these assays?
ASAP1 inh: 14.8; bovine MsrA act: -1.9; MsrA inhibitor: 1.1; ARFGAP1 inhibitor: 3.4

Results for O=C(NC1CCS(=O)(=O)C1)c1cccc(Cl)c1 (configuration not stated) ?
ASAP1 inh: 1.6; bovine MsrA act: -2.9; MsrA inhibitor: 0.6; ARFGAP1 inhibitor: 1.3

Results for CN(C)c1ccc(/C=C/c2nc3ccccc3c(=O)n2CCO)cc1 ?
ASAP1 inh: 4.5; bovine MsrA act: -2.6; MsrA inhibitor: 3.3; ARFGAP1 inhibitor: 1.9

How did O=S(=O)(Nc1cc(Sc2ncn[nH]2)c(O)c2ccccc12)c1ccccc1 do in these assays?
ASAP1 inh: 24.8*; bovine MsrA act: 13.9*; MsrA inhibitor: 63.4*; ARFGAP1 inhibitor: 5.3; MsrA activ conf: 1.0; MsrA conf: -0.4

Results for Cc1cc2oc3ccc(NCCCN4CCOCC4)cc3c(=O)c2cc1C ?
ASAP1 inh: -15.7; bovine MsrA act: -0.4; MsrA inhibitor: -0.3; ARFGAP1 inhibitor: 5.2

Results for Cc1nn(C)c(Cl)c1/C=N/OC(=O)c1ccc(F)cc1 ?
ASAP1 inh: 6.0; bovine MsrA act: 1.0; MsrA inhibitor: -1.8; ARFGAP1 inhibitor: -8.2

Results for CCCOP(=O)(c1ccc(N(C)C)cc1)C(O)c1ccc(N(C)C)cc1 (configuration not stated) ?
ASAP1 inh: 2.0; bovine MsrA act: -5.6; MsrA inhibitor: -0.6; ARFGAP1 inhibitor: 2.5

Results for CC(C)[C@H]1COCCS(=O)(=O)N1Cc1ccccc1-c1ccc(C(C)(C)C)cc1 ?
ASAP1 inh: 1.3; bovine MsrA act: 2.2; MsrA inhibitor: -0.8; ARFGAP1 inhibitor: -6.8

How did Cc1c2cnn(CC(=O)NCc3ccccn3)c(=O)c2c(C)n1Cc1ccccc1 do in these assays?
ASAP1 inh: -9.2; bovine MsrA act: 11.2*; MsrA inhibitor: 1.4; ARFGAP1 inhibitor: -22.1; MsrA activ conf: -1.1

How did CC(Sc1ncccn1)C(=O)N1CCc2ccccc21 (configuration not stated) do in these assays?
ASAP1 inh: -3.3; bovine MsrA act: -1.0; MsrA inhibitor: -1.2; ARFGAP1 inhibitor: 3.0

What do the screens show for `COc1ccc(C(C)(O)c2nc(-c3cccc(C(F)(F)F)c3)cs2)cc1` (configuration not stated)?
ASAP1 inh: 11.8; bovine MsrA act: 9.8*; MsrA inhibitor: 1.0; ARFGAP1 inhibitor: -3.6; MsrA activ conf: 1.8
